According to article PMC10947786 (ACS synthetic biology, 2024):

Key:
Solubility in water = type: physicochemical; conditions: purified peptide
[1] = Hydrogen-deuterium exchange MS; type: physicochemical; conditions: 3:7 D2O:acetonitrile, MALDI-TOF MS (Figure S13); for Hydrogen-deuterium exchange, deuteration within 1 min: 1 min timescale
Method in brief: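 Purified peptide was dried under vacuum and redissolved in 3:7 D2O:acetonitrile. At set time points over 24 h, aliquots were quenched by spotting onto the MALDI target with saturated sinapinic acid in 3:7 D2O:acetonitrile + 0.1% formic acid (pH = 2). Deuterium uptake was read by MALDI-TOF MS.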

Substance | solubility in water (Solubility in water) [mg/mL] | Hydrogen-deuterium exchange, deuteration within 1 min [1] | Hydrogen-deuterium exchange, deuteration within 24 h [1]
mycetolassin-15 | > 20 | only a fraction of the exchangeable protons were deuterated | not fully deuterated
mycetolassin-18 | > 20 | only a fraction of the exchangeable protons were deuterated | not fully deuterated
